≈ marks a conversion by molar mass, not a printed value.
Tests used:
Assay type in all cases: functional
[1] = system: Escherichia coli; test: Antibacterial activity against fluoroquinolone resistant Escherichia coli SKM18 by CLSI M100-S17 protocol based method
[2] = system: Acinetobacter baumannii; test: Antibacterial activity against fluoroquinolone resistant Acinetobacter baumannii isolate MMX2240 by CLSI M100-S17 protocol based method
[3] = system: Acinetobacter baumannii; test: Antibacterial activity against wild type Acinetobacter baumannii ATCC BAA-747 by CLSI M100-S17 protocol based method
[4] = system: Escherichia coli; test: Antibacterial activity against wild type Escherichia coli ATCC 25922 in presence of HSA by CLSI M100-S17 protocol based method
[5] = system: Klebsiella pneumoniae; test: Antibacterial activity against wild type Klebsiella pneumoniae ATCC 35657 by CLSI M100-S17 protocol based method
[6] = system: Escherichia coli; test: Antibacterial activity against wild type Escherichia coli ATCC 25922 by CLSI M100-S17 protocol based method
[7] = system: Escherichia coli; test: Antibacterial activity against quinolone resistance Escherichia coli isolate ELZ4251 harboring gyrA/parC mutant by CLSI M100-S17 protocol based method
[8] = system: Escherichia coli; test: Selectivity ratio of MIC for wild type Escherichia coli ATCC 25922 in presence of HSA to MIC for wild type Escherichia coli ATCC 25922
[9] = system: Escherichia coli; test: Antibacterial activity against beta-lactam resistant Escherichia coli by broth microdilution method
Method in brief: (§1)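 MICs were determined by CLSI broth methods, except that organisms were grown in brain–heart–infusion medium. The panel comprised wild-type and resistant E. coli and A. baumannii strains, including 12 strains whose details are given by reference.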

[10] = system: Acinetobacter baumannii; test: Antibacterial activity against carbapenem resistant Acinetobacter baumannii by broth microdilution method; method in brief: as §1
[11] = system: Escherichia coli; test: Antibacterial activity against quinolone resistant Escherichia coli by broth microdilution method; method in brief: as §1
[12] = system: Acinetobacter baumannii; test: Antibacterial activity against quinolone resistant Acinetobacter baumannii by broth microdilution method; method in brief: as §1
[13] = system: Acinetobacter baumannii; test: Antibacterial activity against wild type Acinetobacter baumannii by broth microdilution method; method in brief: as §1
[14] = system: Acinetobacter baumannii; test: Antibacterial activity against beta-lactam resistant Acinetobacter baumannii by broth microdilution method; method in brief: as §1
[15] = system: Escherichia coli; test: Antibacterial activity against multidrug resistant Escherichia coli by broth microdilution method; method in brief: as §1
[16] = system: Escherichia coli; test: Antibacterial activity against wild type Escherichia coli by broth microdilution method; method in brief: as §1
[17] = system: Acinetobacter baumannii; test: Antibacterial activity against aminoglycoside resistant Acinetobacter baumannii by broth microdilution method; method in brief: as §1
[18] = system: Acinetobacter baumannii; test: Antibacterial activity against multidrug resistant Acinetobacter baumannii by broth microdilution method; method in brief: as §1
[19] = system: Escherichia coli; test: Antibacterial activity against aminoglycoside resistant Escherichia coli by broth microdilution method; method in brief: as §1

COC1CCN(Cc2cc3cc4c(cc3n2C)CCCc2c-4[nH]c(=O)c(C(=O)O)c2O)C1 (centres undefined)
MIC [1]: 2 mg/L (≈ 4.57 µM) | MIC [2]: 3.1 mg/L (≈ 7.09 µM) | MIC [3]: 3.1 mg/L (≈ 7.09 µM) | MIC [4]: 3.1 mg/L | MIC [5]: 3.1 mg/L (≈ 7.09 µM) | MIC [6]: 1.6 mg/L (≈ 3.66 µM)

CN(C)Cc1cc2cc(-c3[nH]c(=O)c(C(=O)O)c(O)c3C3CC3)ccc2n1C
MIC [1]: 31.3 mg/L (≈ 82.1 µM) | MIC [2]: 15.6 mg/L (≈ 40.9 µM) | MIC [3]: > 62.5 mg/L | MIC [4]: > 62.5 mg/L | MIC [5]: 31.3 mg/L (≈ 82.1 µM) | MIC [6]: 62.5 mg/L (≈ 164 µM)

CN(C)Cc1cc2cc(-c3cc(O)c(C(=O)O)c(=O)[nH]3)ccc2n1C
MIC [1]: > 12.5 mg/L | MIC [6]: > 12.5 mg/L

COCCNCc1cc2cc3c(cc2n1C)OCCc1c-3[nH]c(=O)c(C(=O)O)c1O
MIC [1]: 0.5 mg/L (≈ 1.21 µM) | MIC [2]: 7.8 mg/L (≈ 18.9 µM) | MIC [3]: 7.8 mg/L (≈ 18.9 µM) | MIC [4]: 15.6 mg/L | MIC [5]: 2 mg/L (≈ 4.84 µM) | MIC [6]: 2 mg/L (≈ 4.84 µM)

CC(C)NCc1cc2cc3c(cc2n1C)COCc1c-3[nH]c(=O)c(C(=O)O)c1O
MIC [1]: 0.78 mg/L (≈ 1.96 µM) | MIC [2]: > 50 mg/L | MIC [3]: > 50 mg/L | MIC [5]: 3.1 mg/L (≈ 7.8 µM) | MIC [6]: 12.5 mg/L (≈ 31.5 µM)

COC1CCN(Cc2cc3cc4c(cc3n2C)OCCc2c-4[nH]c(=O)c(C(=O)O)c2O)C1 (centres undefined)
MIC [1]: 2 mg/L (≈ 4.55 µM) | MIC [2]: 7.8 mg/L (≈ 17.7 µM) | MIC [3]: 3.9 mg/L (≈ 8.87 µM) | MIC [4]: 7.8 mg/L | MIC [5]: 15.6 mg/L (≈ 35.5 µM) | MIC [6]: 3.9 mg/L (≈ 8.87 µM)

CCc1c(-c2ccc3c(ccn3C)c2)[nH]c(=O)c(C(=O)O)c1O
MIC [7]: 6.3 mg/L (≈ 20.2 µM) | MIC [1]: 3.1 mg/L (≈ 9.93 µM) | MIC [2]: 0.78 mg/L (≈ 2.5 µM) | MIC [3]: 0.78 mg/L (≈ 2.5 µM) | MIC [4]: > 62.5 mg/L | Ratio [8]: >40 | MIC [5]: 3.1 mg/L (≈ 9.93 µM) | MIC [6]: 0.78 mg/L (≈ 2.5 µM)

CCc1c(-c2ccc3c(c2)cc(CNC(C)(C)C)n3C)[nH]c(=O)c(C(=O)O)c1O
MIC [7]: 6.3 mg/L (≈ 15.9 µM) | MIC [1]: 6.3 mg/L (≈ 15.9 µM) | MIC [2]: 6.3 mg/L (≈ 15.9 µM) | MIC [3]: 0.78 mg/L (≈ 1.96 µM) | MIC [4]: 1.6 mg/L | MIC [5]: 0.78 mg/L (≈ 1.96 µM) | MIC [6]: 0.78 mg/L (≈ 1.96 µM)

CCc1c(-c2ccc3c(c2)cc(CN2CCCC2)n3C)[nH]c(=O)c(C(=O)O)c1O
MIC [7]: 6.3 mg/L (≈ 15.9 µM) | MIC [1]: 6.3 mg/L (≈ 15.9 µM) | MIC [2]: 12.5 mg/L (≈ 31.6 µM) | MIC [3]: 0.78 mg/L (≈ 1.97 µM) | MIC [5]: 0.78 mg/L (≈ 1.97 µM) | MIC [6]: 0.78 mg/L (≈ 1.97 µM)

CCc1c(-c2ccc3c(c2)cc(CNC)n3C)[nH]c(=O)c(C(=O)O)c1O
MIC [7]: 3.1 mg/L (≈ 8.72 µM) | MIC [1]: 1.6 mg/L (≈ 4.5 µM) | MIC [2]: 6.3 mg/L (≈ 17.7 µM) | MIC [3]: 0.78 mg/L (≈ 2.19 µM) | MIC [4]: 0.78 mg/L | MIC [5]: 0.78 mg/L (≈ 2.19 µM) | MIC [6]: 0.39 mg/L (≈ 1.1 µM)

CC(C)NCc1cc2cc3c(cc2n1C)NCCc1c-3[nH]c(=O)c(C(=O)O)c1O
MIC [7]: 62.5 mg/L (≈ 158 µM) | MIC [1]: 3.9 mg/L (≈ 9.84 µM) | MIC [2]: > 25 mg/L | MIC [3]: > 25 mg/L | MIC [5]: 6.3 mg/L (≈ 15.9 µM) | MIC [6]: 7.8 mg/L (≈ 19.7 µM)

CN(C)CCNCc1cc2cc3c(cc2n1C)OCCc1c-3[nH]c(=O)c(C(=O)O)c1O
MIC [1]: 7.8 mg/L (≈ 18.3 µM) | MIC [2]: > 62.5 mg/L | MIC [3]: > 62.5 mg/L | MIC [4]: 62.5 mg/L | MIC [5]: 31.3 mg/L (≈ 73.4 µM) | MIC [6]: > 62.5 mg/L

CN(C)Cc1cc2cc3c(cc2n1C)SCCc1c-3[nH]c(=O)c(C(=O)O)c1O
MIC [1]: 2 mg/L (≈ 5.01 µM) | MIC [2]: 3.9 mg/L (≈ 9.76 µM) | MIC [3]: 2 mg/L (≈ 5.01 µM) | MIC [4]: 31.2 mg/L | MIC [5]: 2 mg/L (≈ 5.01 µM) | MIC [6]: 2 mg/L (≈ 5.01 µM)

COCCNCc1cc2cc3c(cc2n1C)CCCc1c-3[nH]c(=O)c(C(=O)O)c1O
MIC [7]: 1.6 mg/L (≈ 3.89 µM) | MIC [1]: 0.5 mg/L (≈ 1.22 µM) | MIC [2]: 1 mg/L (≈ 2.43 µM) | MIC [3]: 1.6 mg/L (≈ 3.89 µM) | MIC [4]: 3.1 mg/L | MIC [5]: 0.78 mg/L (≈ 1.9 µM) | MIC [6]: 0.78 mg/L (≈ 1.9 µM)

CN(C)Cc1cc2cc3c(cc2n1C)COCc1c-3[nH]c(=O)c(C(=O)O)c1O
MIC [1]: 0.78 mg/L (≈ 2.03 µM) | MIC [2]: 25 mg/L (≈ 65.2 µM) | MIC [3]: 25 mg/L (≈ 65.2 µM) | MIC [5]: 3.1 mg/L (≈ 8.09 µM) | MIC [6]: 6.3 mg/L (≈ 16.4 µM)

CC(C)c1c(-c2ccc3c(c2)cc(CN(C)C)n3C)[nH]c(=O)c(C(=O)O)c1O
MIC [1]: > 62.5 mg/L | MIC [2]: 62.5 mg/L (≈ 163 µM) | MIC [3]: 15.6 mg/L (≈ 40.7 µM) | MIC [4]: 31.3 mg/L | MIC [5]: 3.9 mg/L (≈ 10.2 µM) | MIC [6]: 3.1 mg/L (≈ 8.08 µM)

C[C@H]1COc2c(N3CCN(C)CC3)c(F)cc3c(=O)c(C(=O)O)cn1c23.C[C@H]1COc2c(N3CCN(C)CC3)c(F)cc3c(=O)c(C(=O)O)cn1c23.O [LEVOFLOXACIN]
MIC [9]: 0.015 to 32 mg/L | MIC50 ([9]; Escherichia coli): 0.06 mg/L | MIC90 ([9]; Escherichia coli): 32 mg/L | MIC [10]: 0.06 to 64 mg/L | MIC50 ([10]; Acinetobacter baumannii): 2 mg/L | MIC90 ([10]; Acinetobacter baumannii): 16 mg/L | MIC [11]: 0.015 to 32 mg/L | MIC50 ([11]; Escherichia coli): 0.06 mg/L | MIC90 ([11]; Escherichia coli): 32 mg/L | MIC [12]: 0.06 to 64 mg/L | MIC50 ([12]; Acinetobacter baumannii): 2 mg/L | MIC90 ([12]; Acinetobacter baumannii): 16 mg/L | MIC50 [13]: 2 mg/L | MIC90 [13]: 16 mg/L | MIC [14]: 0.06 to 64 mg/L | MIC50 ([14]; Acinetobacter baumannii): 2 mg/L | MIC90 ([14]; Acinetobacter baumannii): 16 mg/L | MIC [15]: 0.015 to 32 mg/L | MIC50 ([15]; Escherichia coli): 0.06 mg/L | MIC90 ([15]; Escherichia coli): 32 mg/L | MIC50 [16]: 0.06 mg/L | MIC90 [16]: 32 mg/L | MIC [17]: 0.06 to 64 mg/L | MIC50 ([17]; Acinetobacter baumannii): 2 mg/L | MIC90 ([17]; Acinetobacter baumannii): 16 mg/L | MIC [18]: 0.06 to 64 mg/L | MIC50 ([18]; Acinetobacter baumannii): 2 mg/L | MIC90 ([18]; Acinetobacter baumannii): 16 mg/L | MIC [19]: 0.015 to 32 mg/L | MIC50 ([19]; Escherichia coli): 0.06 mg/L | MIC90 ([19]; Escherichia coli): 32 mg/L

CC(C)NCc1cc2cc3c(cc2n1C)SCCc1c-3[nH]c(=O)c(C(=O)O)c1O
MIC [7]: 3.1 mg/L (≈ 7.5 µM) | MIC [1]: 1 mg/L (≈ 2.42 µM) | MIC [2]: 3.9 mg/L (≈ 9.43 µM) | MIC [3]: 2 mg/L (≈ 4.84 µM) | MIC [4]: 15.6 mg/L | Ratio [8]: 8 - 16 | MIC [5]: 2 mg/L (≈ 4.84 µM) | MIC [6]: 2 mg/L (≈ 4.84 µM)
